In ChEMBL document CHEMBL5131404, “Lipophilic quinolone derivatives: Synthesis and in vitro antibacterial evaluation” (2022) one finds MIC data, which are given here for 6 compounds.

The structures appear in SMILES notation. Converted amounts (≈) assume the structure as drawn. A value given as a limit tells only on which side of the number the result lay.

Holding throughout (type): functional
Test [1] concerns Neisseria gonorrhoeae. As to the kind of experiment: Antibacterial activity against Neisseria gonorrhoeae ATCC 19424. The gist of the method:
(§1)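 Agar dilution MIC. Strains were cultured on GC agar with 2% v/v Vitox and 1% haemoglobin. Suspensions of 10^5 CFU/mL were spotted in duplicate onto the same supplemented GC agar containing various compound concentrations, then incubated 24-48 h at 37°C in 5% CO2. The MIC is the lowest concentration inhibiting growth, from at least three independent experiments.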

The subject of test [2] is Escherichia coli. As to the kind of experiment: Antibacterial activity against Escherichia coli ATCC 35218. The gist of the method:
(§2)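 Broth microdilution MIC following CLSI guidelines. Strains were grown on Mueller-Hinton agar beforehand. The MIC is the lowest compound concentration that inhibits bacterial growth, determined at least three times in independent experiments.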

The test system of test [3] is Streptococcus pneumoniae. As to the kind of experiment: Antibacterial activity against Streptococcus pneumoniae ATCC 49169. The gist of the method:
as §2

Test [4] has as its system Staphylococcus aureus. As to the kind of experiment: Antibacterial activity against Staphylococcus aureus ATCC 29213. The procedure, abridged: as §2
In test [5] the test system is Pseudomonas aeruginosa. Kind of test: Antibacterial activity against Pseudomonas aeruginosa ATCC 27853. The gist of the method: as §2
The test system of test [6] is Acinetobacter baumannii. As to the kind of experiment: Antibacterial activity against Acinetobacter baumannii 140. The gist of the method:
as §2

For test [7], the system named is Acinetobacter baumannii. Kind of test: Antibacterial activity against Acinetobacter baumannii ATCC 19606. The gist of the method:
as §2

Test [8] has as its system Staphylococcus aureus. Kind of test: Antibacterial activity against methicillin-resistant Staphylococcus aureus 197. The gist of the method:
(§3)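 Strains grown on Mueller-Hinton agar. MIC by broth microdilution following CLSI guidelines, taken as the lowest concentration inhibiting bacterial growth. Determined at least three times in independent experiments.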

Test [9] concerns Escherichia coli. Kind of test: Antibacterial activity against Escherichia coli 202. The procedure, abridged: as §2
The test system of test [10] is Pseudomonas aeruginosa. As to the kind of experiment: Antibacterial activity against Pseudomonas aeruginosa 142. The procedure, abridged:
as §2

Test [11] concerns Staphylococcus aureus. As to the kind of experiment: Antibacterial activity against methicillin-resistant Staphylococcus aureus 196. The gist of the method: as §3
Test [12] relates to Escherichia coli. Kind of test: Antibacterial activity against Escherichia coli 203. The procedure, abridged: as §2
Test [13] has as its system Pseudomonas aeruginosa. As to the kind of experiment: Antibacterial activity against Pseudomonas aeruginosa 143. The procedure, abridged:
as §2

In test [14] the test system is Acinetobacter baumannii. Kind of test: Antibacterial activity against Acinetobacter baumannii 139. The gist of the method:
as §2

The test system of test [15] is Neisseria gonorrhoeae. Kind of test: Antibacterial activity against Neisseria gonorrhoeae WHO A. The gist of the method: as §1
In test [16] the test system is Neisseria gonorrhoeae. As to the kind of experiment: Antibacterial activity against Neisseria gonorrhoeae WHO C. The procedure, abridged: as §1
Test [17] relates to Neisseria gonorrhoeae. Kind of test: Antibacterial activity against Neisseria gonorrhoeae WHO K. The gist of the method:
as §1

Test [18] has as its system Neisseria gonorrhoeae. Kind of test: Antibacterial activity against Neisseria gonorrhoeae WHO M. The gist of the method:
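Agar dilution on GC agar base with 2% v/v Vitox and 1% haemoglobin containing graded compound concentrations. Suspensions at 10^5 CFU/mL spotted in duplicate. Incubation 24-48h, 37°C, 5% CO2. MIC taken as the lowest concentration inhibiting growth, determined at least three times in independent experiments.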

Test [19] deals with Neisseria gonorrhoeae. As to the kind of experiment: Antibacterial activity against Neisseria gonorrhoeae WHO Q. The procedure, abridged: as §1
Test [20] deals with Neisseria gonorrhoeae. Kind of test: Antibacterial activity against Neisseria gonorrhoeae WHO G. The gist of the method: as §1
Test [21] has as its system Neisseria gonorrhoeae. Kind of test: Antibacterial activity against Neisseria gonorrhoeae Barla194. The procedure, abridged: as §1
Test [22] deals with Neisseria gonorrhoeae. Kind of test: Antibacterial activity against Neisseria gonorrhoeae WHO B. The gist of the method:
as §1

Test [23] relates to Neisseria gonorrhoeae. As to the kind of experiment: Antibacterial activity against Neisseria gonorrhoeae WHO Z. The gist of the method: as §1
Test [24] deals with Neisseria gonorrhoeae. As to the kind of experiment: Antibacterial activity against Neisseria gonorrhoeae WHO O. The procedure, abridged: as §1
Test [25] concerns Neisseria gonorrhoeae. Kind of test: Antibacterial activity against Neisseria gonorrhoeae WHO E. The procedure, abridged: as §1

Consider `CCCCC(CC)CN1CCN(c2c(F)cc3c(=O)c(C(=O)O)cn(C4CC4)c3c2OC)CC1` (stereo not given), for which the MIC in test [1] is over 32 µg/mL; in [2] it was at least 64 µg/mL; in test [3], 2 µg/mL (≈ 4.22 µM); in test [4], 32 µg/mL (≈ 67.6 µM).

For the compound `CCCCCCCN1CCN(c2c(F)cc3c(=O)c(C(=O)O)cn(C4CC4)c3c2OC)CC1`, the MIC was found to be 0.25 µg/mL (≈ 0.544 µM) in test [1]; 64 µg/mL (≈ 139 µM) in test [5]; 64 µg/mL (≈ 139 µM) in test [6]; 1 µg/mL (≈ 2.18 µM) in [2]; 4 µg/mL (≈ 8.7 µM) in test [3]; 1 µg/mL (≈ 2.18 µM) in test [4]. Further, the minimum inhibitory concentration (MIC) is 8 µg/mL (≈ 17.4 µM) in test [7]; 8 µg/mL (≈ 17.4 µM) in [8]; 2 µg/mL (≈ 4.35 µM) in test [9]; over 64 µg/mL in test [10]; 2 µg/mL (≈ 4.35 µM) in test [11]; over 64 µg/mL in test [12]. The MIC in [13] is over 64 µg/mL; in test [14], 4 µg/mL (≈ 8.7 µM).

On to `CCCCCCCCCCCCN1CCN(c2c(F)cc3c(=O)c(C(=O)O)cn(C4CC4)c3c2OC)CC1`, for which the MIC in [1] was 0.12 µg/mL (≈ 0.227 µM); in test [5], over 64 µg/mL; in test [6], 64 µg/mL (≈ 121 µM); in test [2], 64 µg/mL (≈ 121 µM); in test [3], 4 µg/mL (≈ 7.55 µM); in test [4] it was 32 µg/mL (≈ 60.4 µM). The MIC is 64 µg/mL (≈ 121 µM) in test [7]; at least 64 µg/mL in test [8]; 32 µg/mL (≈ 60.4 µM) in test [9]; over 64 µg/mL in [10]; at least 64 µg/mL in test [11]; over 64 µg/mL in test [12]. Moreover, the minimum inhibitory concentration (MIC) is over 64 µg/mL in test [13] and at least 64 µg/mL in [14].

Regarding `CCCCCCCC(=O)N1CCN(c2c(F)cc3c(=O)c(C(=O)O)cn(C4CC4)c3c2OC)CC1`, the MIC in test [1] is 1 µg/mL (≈ 2.05 µM); in test [2], at least 64 µg/mL; in test [3] it was 0.5 µg/mL (≈ 1.03 µM); in test [4] it was 1 µg/mL (≈ 2.05 µM).

For `CCCCCCCCN1CCN(c2c(F)cc3c(=O)c(C(=O)O)cn(C4CC4)c3c2OC)CC1`, the minimal inhibitory concentration (MIC) was 0.03 µg/mL (≈ 0.0633 µM) in [15]; 0.25 µg/mL (≈ 0.528 µM) in test [1]; 0.5 µg/mL (≈ 1.06 µM) in test [16]; 256 µg/mL (≈ 541 µM) in test [17]; over 64 µg/mL in test [5]; 16 µg/mL (≈ 33.8 µM) in [18]. The minimal inhibitory concentration (MIC) was 0.5 µg/mL (≈ 1.06 µM) in [19]; 0.25 µg/mL (≈ 0.528 µM) in test [20]; 128 µg/mL (≈ 270 µM) in test [21]; 64 µg/mL (≈ 135 µM) in test [6]; at least 64 µg/mL in test [2]; 32 µg/mL (≈ 67.6 µM) in test [3]. Also, the MIC was 4 µg/mL (≈ 8.45 µM) in [4]; 16 µg/mL (≈ 33.8 µM) in test [7]; 0.12 µg/mL (≈ 0.253 µM) in test [22]; 8 µg/mL (≈ 16.9 µM) in [8]; 2 µg/mL (≈ 4.22 µM) in test [9]; over 32 µg/mL in test [23]. The minimum inhibitory concentration (MIC) in test [10] was over 64 µg/mL; in test [11], 4 µg/mL (≈ 8.45 µM); in [12] it was over 64 µg/mL; in test [13] it was over 64 µg/mL; in test [14], 16 µg/mL (≈ 33.8 µM); in test [24], 0.03 µg/mL (≈ 0.0633 µM). Further, inhibition of growth in test [25] (MIC) required 0.03 µg/mL (≈ 0.0633 µM).

Take `CCCCCCCCCCCCCCN1CCN(c2c(F)cc3c(=O)c(C(=O)O)cn(C4CC4)c3c2OC)CC1`: the MIC is 0.12 µg/mL (≈ 0.215 µM) in test [1]; over 64 µg/mL in test [5]; at least 64 µg/mL in [6]; 32 µg/mL (≈ 57.4 µM) in test [2]; 8 µg/mL (≈ 14.3 µM) in test [3]; 32 µg/mL (≈ 57.4 µM) in test [4]. Also, the MIC was 64 µg/mL (≈ 115 µM) in [7]; over 64 µg/mL in test [8]; 64 µg/mL (≈ 115 µM) in test [9]; over 64 µg/mL in [10]; over 64 µg/mL in test [11]; over 64 µg/mL in test [12]. Further, the MIC in test [13] is over 64 µg/mL; in [14], at least 64 µg/mL.
